Data taken from publication PMC4137986 (Chemical Research in Toxicology, 2014).
“Also recorded” adds a separate entry of the source. Read-outs that look alike come from different tables or passages of the source.

Columns and labels:
P450 1A1 [1] = biological target: T1, P450 1A1 (Homo sapiens, UniProt P04798); assay: P450 1A1-dependent deethylation of resorufin ethyl ether; type: biochemical
T1 sequence (P04798 1-512): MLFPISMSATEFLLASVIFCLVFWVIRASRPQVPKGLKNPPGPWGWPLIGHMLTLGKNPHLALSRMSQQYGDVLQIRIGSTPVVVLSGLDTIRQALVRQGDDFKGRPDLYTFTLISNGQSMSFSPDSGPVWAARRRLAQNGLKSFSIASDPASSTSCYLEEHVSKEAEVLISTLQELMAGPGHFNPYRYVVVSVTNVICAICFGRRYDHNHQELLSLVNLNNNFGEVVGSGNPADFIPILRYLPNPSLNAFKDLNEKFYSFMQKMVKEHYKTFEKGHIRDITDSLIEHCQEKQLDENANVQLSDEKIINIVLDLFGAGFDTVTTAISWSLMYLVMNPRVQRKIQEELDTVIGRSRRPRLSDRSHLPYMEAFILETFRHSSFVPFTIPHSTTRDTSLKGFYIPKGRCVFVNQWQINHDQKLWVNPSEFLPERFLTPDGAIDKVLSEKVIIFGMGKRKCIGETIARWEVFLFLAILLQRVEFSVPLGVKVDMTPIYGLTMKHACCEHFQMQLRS

P450 1A1 over P450 1A2 = biological target: T2, P450 1A1 over P450 1A2 (Homo sapiens, UniProt P04798); assay: as above; type: biochemical; settings: human, recombinant human CYP1A1 and CYP1A2 supersomes, pH 7.6
T2 sequence (P04798 1-512): T1 sequence (P04798 1-512)

P450 1A2 = biological target: T3, P450 1A2 (Homo sapiens, UniProt P05177); assay: P450 1A2-dependent demethylation of resorufin methyl ether; type: biochemical
T3 sequence (P05177 1-516): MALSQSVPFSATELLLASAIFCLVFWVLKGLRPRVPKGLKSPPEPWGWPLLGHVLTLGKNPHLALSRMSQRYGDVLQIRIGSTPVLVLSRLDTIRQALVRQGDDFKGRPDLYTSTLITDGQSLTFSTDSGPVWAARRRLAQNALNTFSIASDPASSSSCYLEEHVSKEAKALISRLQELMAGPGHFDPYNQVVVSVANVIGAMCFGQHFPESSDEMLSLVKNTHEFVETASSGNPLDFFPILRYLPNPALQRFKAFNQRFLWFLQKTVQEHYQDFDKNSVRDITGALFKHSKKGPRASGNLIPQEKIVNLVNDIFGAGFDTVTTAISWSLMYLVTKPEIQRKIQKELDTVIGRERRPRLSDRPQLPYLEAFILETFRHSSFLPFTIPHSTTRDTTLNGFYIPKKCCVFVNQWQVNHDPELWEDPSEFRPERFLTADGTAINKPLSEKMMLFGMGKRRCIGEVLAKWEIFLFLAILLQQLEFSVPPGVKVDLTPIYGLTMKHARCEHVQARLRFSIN

P450 1A1 [2] = biological target: T1, P450 1A1; assay: Time-dependent inhibition kinetics of P450 1A1; type: biochemical; settings: for kinact: read-out: limiting kinact; for time-dependent inhibition of P450 1A1 (type of inhibition): time-course curves
Summary of the method: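 Human P450 1A1 microsomes (1.6 nM) were used with 5 μM resorufin ethyl ether in pH 7.6 phosphate buffer, with the NADPH-regenerating system added to start the reaction at 37 °C. Product was monitored continuously for 6 min at several inhibitor concentrations. Progress curves were fitted to second-order polynomials, and their derivatives gave activity over time. Semilog plots gave t1/2 (0.693/kinact), and KI and limiting kinact came from Kitz–Wilson plots (1/kinact vs 1/[I]).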

P450 1A1 [3] = biological target: T1, P450 1A1; assay: NADPH-dependency assay; type: biochemical; settings: for NADPH-dependency of the inhibition of P450 1A1: 5 min preincubation with vs without NADPH
Summary of the method: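 Human P450 1A1 microsomes (1.6 nM final) were used in 0.1 M potassium phosphate pH 7.6 with MgCl2, with inhibitor in DMSO at 0.00625 or 0.1 μM. Preincubation was 5 min at 37 °C either with an NADPH-regenerating system, then started with 5 μM resorufin ethyl ether, or without NADPH, then started with regenerating system plus substrate. Resorufin time-course was read at ex 535/em 585 nm, 37 °C.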

P450 1A2 over P450 1A1 = biological target: T4, P450 1A2 over P450 1A1 (Homo sapiens, UniProt P05177); assay: P450 1A2-dependent demethylation of resorufin methyl ether; type: biochemical; settings: human, recombinant human CYP1A1 and CYP1A2 supersomes, pH 7.6
T4 sequence (P05177 1-516): T3 sequence (P05177 1-516)

P450 2B1 = biological target: T5, P450 2B1 (Rattus norvegicus, UniProt P00176); assay: P450 2B1-dependent depentylation of resorufin pentyl ether; type: biochemical
T5 sequence (P00176 1-491): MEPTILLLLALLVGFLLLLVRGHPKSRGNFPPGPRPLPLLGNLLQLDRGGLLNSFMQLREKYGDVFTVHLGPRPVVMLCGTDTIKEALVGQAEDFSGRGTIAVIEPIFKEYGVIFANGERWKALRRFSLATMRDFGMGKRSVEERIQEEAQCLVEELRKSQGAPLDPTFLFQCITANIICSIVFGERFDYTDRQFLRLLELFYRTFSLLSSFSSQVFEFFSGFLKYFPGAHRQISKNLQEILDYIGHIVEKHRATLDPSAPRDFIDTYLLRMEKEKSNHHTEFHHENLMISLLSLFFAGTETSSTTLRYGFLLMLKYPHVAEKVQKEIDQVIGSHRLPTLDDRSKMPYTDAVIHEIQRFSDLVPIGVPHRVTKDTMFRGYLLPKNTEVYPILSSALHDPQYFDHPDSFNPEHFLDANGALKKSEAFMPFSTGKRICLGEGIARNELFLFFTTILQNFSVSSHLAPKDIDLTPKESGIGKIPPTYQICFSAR
Summary of the method: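 Rat P450 2B1 microsomes (5 nM final) were used in 0.1 M potassium phosphate pH 7.6 with MgCl2, with 5 μM resorufin pentyl ether in DMSO. Reactions were started with an NADPH-regenerating system (NADP+, glucose 6-phosphate, G6PDH) and run at 37 °C. Resorufin formation was followed continuously at ex 535/em 585 nm.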

P450 1A1 [4] = biological target: T1, P450 1A1; settings: read-out: Ki of well-known P450 1A1 inhibitors; cited from earlier work

Structure (SMILES)	Ki (P450 1A1 [1]) [nM]	Ki (P450 1A2) [nM]	Ki (P450 1A1 [2]) [nM]	kinact (P450 1A1 [2]) [s⁻¹]	NADPH-dependency of the inhibition of P450 1A1 (P450 1A1 [3])	Ki (P450 2B1) [nM]	effect of 5 min preincubation with NADPH on P450 1A1 activity (P450 1A1 [3]; inhibitor 0.1 μM)	selectivity ratio at 6 min (P450 1A1 over P450 1A2)	time-dependent inhibition of P450 1A1 (type of inhibition) (P450 1A1 [2])	effect of 5 min preincubation with NADPH on P450 1A1 activity (P450 1A1 [3]; inhibitor 0.00625 μM)	selectivity ratio at 6 min (P450 1A2 over P450 1A1)	Ki (P450 1A1 [4]) [nM]
C#Cc1ccccc1-c1cc(=O)c2ccccc2o1 [2′EF, 2′-Ethynylflavone]	1640	230			does not NADPH-dependently inhibit P450 1A1	15700	slight influence on enzymatic activity		only a competitive inhibitor		7.2	
c1cc2ccc3cccc4ccc(c1)c2c34 [pyrene]												~40
C#Cc1cccc(-c2cc(=O)c3ccccc3o2)c1 [3′EF, 3′-Ethynylflavone]			53 ± 7	0.00767	exhibit NADPH-dependency				time- and concentration-dependently inhibit P450 1A1	complete inhibition; also recorded: completely subvert the enzymatic activity		
C#Cc1ccc(-c2cc(=O)c3ccccc3o2)cc1 [4′EF, 4′-Ethynylflavone]		3260	56 ± 14	0.0055	exhibit NADPH-dependency			85	time- and concentration-dependently inhibit P450 1A1	complete inhibition		
O=c1cc(-c2ccccc2)oc2c1ccc1ccccc12 [αNF, α-naphthoflavone]												~40
C#Cc1ccc2cc(-c3ccccc3)c(=O)oc2c1 [7E3PC, 7-ethynyl-3-phenylcoumarin, reference compound]	740											

Continued, in another order:

Ki (P450 1A1 [1]) [nM]	Ki (P450 1A2) [nM]	Ki (P450 1A1 [2]) [nM]	kinact (P450 1A1 [2]) [s⁻¹]	NADPH-dependency of the inhibition of P450 1A1 (P450 1A1 [3])	Ki (P450 2B1) [nM]	effect of 5 min preincubation with NADPH on P450 1A1 activity (P450 1A1 [3]; inhibitor 0.1 μM)	Structure (SMILES)	selectivity ratio at 6 min (P450 1A1 over P450 1A2)	time-dependent inhibition of P450 1A1 (type of inhibition) (P450 1A1 [2])	effect of 5 min preincubation with NADPH on P450 1A1 activity (P450 1A1 [3]; inhibitor 0.00625 μM)	selectivity ratio at 6 min (P450 1A2 over P450 1A1)	Ki (P450 1A1 [4]) [nM]
35	6200	43 ± 8	0.0055	exhibit NADPH-dependency			C#Cc1ccc2oc(-c3ccccc3)cc(=O)c2c1 [6EF, 6-Ethynylflavone]	177	time- and concentration-dependently inhibit P450 1A1	complete inhibition		
		35 ± 12	0.007	exhibit NADPH-dependency			C#Cc1ccc2c(=O)cc(-c3ccccc3)oc2c1 [7EF, 7-Ethynylflavone]		time- and concentration-dependently inhibit P450 1A1	complete inhibition; also recorded: completely subvert the enzymatic activity		
1230		510 ± 90	0.0011	exhibit NADPH-dependency		considerable inhibition	C#Cc1cccc2oc(-c3ccccc3)cc(=O)c12 [5EF, 5-Ethynylflavone]		time- and concentration-dependently inhibit P450 1A1			
